Assay results: ChEMBL document CHEMBL5724801, “EUbOPEN Chemogenomics Library - Multiplex” (2024)
“And” between values parts separate entries of the source, which are not always exact repeats. Identical values can stand only once.

Tested on: Fibroblast
Assay: Multiplex assay against human fibroblast
Type: toxicity, cell-based
Method in brief: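 Per cents of healthy-nucleus cells form the tubulin, mitochondrial-mass and membrane-permeability phenotype values. Live cells were stained at seeding with Hoechst33342, BioTracker Green Microtubule Cytoskeleton Dye, MitoTracker Red and Annexin V Alexa Fluor 680. After compound addition they were imaged on a CQ1 microscope at 37°C and 5% CO2, and CellPathfinder machine-learning gating split them into Hoechst high-intensity objects or normal cells, normal cells into healthy, pyknosed or fragmented nuclei, and pyknosed cells into mitotic or apoptotic.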

[1] = 12 h, 1 µM, compound concentration 1 uM
[2] = 12 h, 10 µM, compound concentration 10 uM
[3] = 24 h, 1 µM, compound concentration 1 uM
[4] = 24 h, 10 µM, compound concentration 10 uM
[5] = 48 h, 1 µM, compound concentration 1 uM
[6] = 48 h, 10 µM, compound concentration 10 uM

Structure (SMILES): O=C(Nc1cc(-c2ccccc2)nn1-c1ccccc1F)c1ccc([N+](=O)[O-])cc1
- Population Apoptotic (%) [1]: 28% and 32%
- Population Fragmented Nuclei (%) [1]: 17% and 19%
- Population Healthy Nuclei (%) [1]: 71% and 55%
- Population Hoechst High Intensity Objects (%) [1]: 2% and 8%
- Population Membrane Permeable-Phenotype (%) [1]: 1% and 4%
- Population Mitochondria Different-Phenotype (%) [1]: 1% and 9%
- Population Mitotic Cells (%) [1]: 71% and 67%
- Population Normal (%) [1]: 97% and 91%
- Population Pyknosed Nuclei (%) [1]: 10% and 25%
- Population Tubulin-Different-Phenotype (%) [1]: 22% and 53%
- Total Cell Count [1]: 138 and 160
- Population Apoptotic (%) [2]: 28% and 45%
- Population Fragmented Nuclei (%) [2]: 10% and 25%
- Population Healthy Nuclei (%) [2]: 66% and 47%
- Population Hoechst High Intensity Objects (%) [2]: 2% and 6%
- Population Membrane Permeable-Phenotype (%) [2]: 1% and 6%
- Population Mitochondria Different-Phenotype (%) [2]: 4% and 3%
- Population Mitotic Cells (%) [2]: 71% and 54%
- Population Normal (%) [2]: 97% and 93%
- Population Pyknosed Nuclei (%) [2]: 22% and 26%
- Population Tubulin-Different-Phenotype (%) [2]: 48% and 77%
- Total Cell Count [2]: 170 and 149
- Population Apoptotic (%) [3]: 53% and 50%
- Population Fragmented Nuclei (%) [3]: 16% and 25%
- Population Healthy Nuclei (%) [3]: 74% and 53%
- Population Hoechst High Intensity Objects (%) [3]: 2% and 7%
- Population Membrane Permeable-Phenotype (%) [3]: 0% and 6%
- Population Mitochondria Different-Phenotype (%) [3]: 0% and 2%
- Population Mitotic Cells (%) [3]: 46% and 50%
- Population Normal (%) [3]: 97% and 92%
- Population Pyknosed Nuclei (%) [3]: 9% and 20%
- Population Tubulin-Different-Phenotype (%) [3]: 18% and 52%
- Total Cell Count [3]: 135 and 156
- Population Apoptotic (%) [4]: 26% and 28%
- Population Healthy Nuclei (%) [4]: 76% and 53%
- Population Hoechst High Intensity Objects (%) [4]: 4% and 6%
- Population Membrane Permeable-Phenotype (%) [4]: 1% and 9%
- Population Mitochondria Different-Phenotype (%) [4]: 7% and 1%
- Population Mitotic Cells (%) [4]: 73% and 72%
- Population Normal (%) [4]: 95% and 93%
- Population Pyknosed Nuclei (%) [4]: 16% and 18%
- Population Tubulin-Different-Phenotype (%) [4]: 49% and 69%
- Total Cell Count [4]: 163 and 147
- Population Apoptotic (%) [5]: 54% and 55%
- Population Fragmented Nuclei (%) [5]: 23% and 30%
- Population Healthy Nuclei (%) [5]: 67% and 53%
- Population Hoechst High Intensity Objects (%) [5]: 7%
- Population Membrane Permeable-Phenotype (%) [5]: 1% and 5%
- Population Mitochondria Different-Phenotype (%) [5]: 0% and 4%
- Population Mitotic Cells (%) [5]: 45% and 44%
- Population Normal (%) [5]: 92%
- Population Pyknosed Nuclei (%) [5]: 8% and 15%
- Population Tubulin-Different-Phenotype (%) [5]: 18% and 54%
- Total Cell Count [5]: 145 and 183
- Population Apoptotic (%) [6]: 66% and 52%
- Population Fragmented Nuclei (%) [6]: 16% and 31%
- Population Healthy Nuclei (%) [6]: 70% and 54%
- Population Hoechst High Intensity Objects (%) [6]: 7% and 5%
- Population Membrane Permeable-Phenotype (%) [6]: 3% and 6%
- Population Mitochondria Different-Phenotype (%) [6]: 3%
- Population Mitotic Cells (%) [6]: 33% and 47%
- Population Normal (%) [6]: 92% and 94%
- Population Pyknosed Nuclei (%) [6]: 12% and 14%
- Population Tubulin-Different-Phenotype (%) [6]: 55% and 66%
- Total Cell Count [6]: 160 and 153

Structure (SMILES): Cc1cc(C)cc(C(=O)NOCCCCCC(=O)NO)c1
- Population Apoptotic (%) [1]: 12.9% and 17.65%
- Population Fragmented Nuclei (%) [1]: 11.22% and 2.55%
- Population Healthy Nuclei (%) [1]: 72.96% and 88.78%
- Population Hoechst High Intensity Objects (%) [1]: 0%
- Population Membrane Permeable-Phenotype (%) [1]: 5.59% and 1.15%
- Population Mitochondria Different-Phenotype (%) [1]: 6.99% and 10.34%
- Population Mitotic Cells (%) [1]: 87.1% and 82.35%
- Population Normal (%) [1]: 100%
- Population Pyknosed Nuclei (%) [1]: 15.82% and 8.67%
- Population Tubulin-Different-Phenotype (%) [1]: 8.39% and 11.49%
- Total Cell Count [1]: 196
- Population Apoptotic (%) [2]: 12% and 31.25%
- Population Fragmented Nuclei (%) [2]: 15.5% and 6.05%
- Population Healthy Nuclei (%) [2]: 72% and 86.51%
- Population Hoechst High Intensity Objects (%) [2]: 0%
- Population Membrane Permeable-Phenotype (%) [2]: 6.94% and 1.61%
- Population Mitochondria Different-Phenotype (%) [2]: 5.56% and 6.45%
- Population Mitotic Cells (%) [2]: 88% and 68.75%
- Population Normal (%) [2]: 100%
- Population Pyknosed Nuclei (%) [2]: 12.5% and 7.44%
- Population Tubulin-Different-Phenotype (%) [2]: 9.03% and 6.45%
- Total Cell Count [2]: 200 and 215
- Population Apoptotic (%) [3]: 13.33% and 23.08%
- Population Fragmented Nuclei (%) [3]: 12.92% and 3.9%
- Population Healthy Nuclei (%) [3]: 79.9% and 89.76%
- Population Hoechst High Intensity Objects (%) [3]: 0%
- Population Membrane Permeable-Phenotype (%) [3]: 4.79% and 2.17%
- Population Mitochondria Different-Phenotype (%) [3]: 3.59% and 7.07%
- Population Mitotic Cells (%) [3]: 86.67% and 76.92%
- Population Normal (%) [3]: 100%
- Population Pyknosed Nuclei (%) [3]: 7.18% and 6.34%
- Population Tubulin-Different-Phenotype (%) [3]: 3.59% and 8.15%
- Total Cell Count [3]: 209 and 205
- Population Apoptotic (%) [4]: 63.64% and 52.94%
- Population Healthy Nuclei (%) [4]: 80.39% and 88.26%
- Population Hoechst High Intensity Objects (%) [4]: 0%
- Population Membrane Permeable-Phenotype (%) [4]: 3.66% and 0%
- Population Mitochondria Different-Phenotype (%) [4]: 2.44% and 4.26%
- Population Mitotic Cells (%) [4]: 36.36% and 47.06%
- Population Normal (%) [4]: 100%
- Population Pyknosed Nuclei (%) [4]: 5.39% and 7.98%
- Population Tubulin-Different-Phenotype (%) [4]: 3.66% and 2.66%
- Total Cell Count [4]: 204 and 213
- Population Apoptotic (%) [5]: 47.37% and 53.33%
- Population Fragmented Nuclei (%) [5]: 8.06% and 10.87%
- Population Healthy Nuclei (%) [5]: 82.94% and 82.61%
- Population Hoechst High Intensity Objects (%) [5]: 0%
- Population Membrane Permeable-Phenotype (%) [5]: 0.57% and 1.58%
- Population Mitotic Cells (%) [5]: 52.63% and 46.67%
- Population Normal (%) [5]: 100%
- Population Pyknosed Nuclei (%) [5]: 9% and 6.52%
- Population Tubulin-Different-Phenotype (%) [5]: 2.29% and 8.42%
- Total Cell Count [5]: 211 and 230
- Population Apoptotic (%) [6]: 44.19% and 95.35%
- Population Healthy Nuclei (%) [6]: 57.64% and 74.04%
- Population Hoechst High Intensity Objects (%) [6]: 0%
- Population Membrane Permeable-Phenotype (%) [6]: 1.71% and 10.39%
- Population Normal (%) [6]: 100%
- Population Pyknosed Nuclei (%) [6]: 21.18% and 20.67%
- Population Tubulin-Different-Phenotype (%) [6]: 4.27% and 13.64%
- Total Cell Count [6]: 203 and 208

Structure (SMILES): NCCc1cn(S(=O)(=O)c2c(Cl)nc3sccn23)c2ccccc12.O=C(O)C(=O)O
- Population Apoptotic (%) [1]: 45%
- Population Fragmented Nuclei (%) [1]: 20% and 34%
- Population Healthy Nuclei (%) [1]: 65% and 37%
- Population Hoechst High Intensity Objects (%) [1]: 4% and 3%
- Population Membrane Permeable-Phenotype (%) [1]: 0% and 13%
- Population Mitochondria Different-Phenotype (%) [1]: 5% and 8%
- Population Mitotic Cells (%) [1]: 55% and 54%
- Population Normal (%) [1]: 95% and 96%
- Population Pyknosed Nuclei (%) [1]: 14% and 28%
- Population Tubulin-Different-Phenotype (%) [1]: 40% and 62%
- Total Cell Count [1]: 146 and 170
- Population Apoptotic (%) [2]: 78% and 57%
- Population Fragmented Nuclei (%) [2]: 20% and 24%
- Population Healthy Nuclei (%) [2]: 56% and 44%
- Population Hoechst High Intensity Objects (%) [2]: 6%
- Population Membrane Permeable-Phenotype (%) [2]: 0% and 5%
- Population Mitochondria Different-Phenotype (%) [2]: 40% and 34%
- Population Mitotic Cells (%) [2]: 21% and 42%
- Population Normal (%) [2]: 93%
- Population Pyknosed Nuclei (%) [2]: 22% and 30%
- Population Tubulin-Different-Phenotype (%) [2]: 90% and 89%
- Total Cell Count [2]: 177 and 219
- Population Apoptotic (%) [3]: 50% and 46%
- Population Fragmented Nuclei (%) [3]: 21% and 35%
- Population Healthy Nuclei (%) [3]: 64% and 44%
- Population Hoechst High Intensity Objects (%) [3]: 3% and 4%
- Population Membrane Permeable-Phenotype (%) [3]: 0% and 18%
- Population Mitochondria Different-Phenotype (%) [3]: 13% and 11%
- Population Mitotic Cells (%) [3]: 50% and 53%
- Population Normal (%) [3]: 96% and 95%
- Population Pyknosed Nuclei (%) [3]: 13% and 20%
- Population Tubulin-Different-Phenotype (%) [3]: 42% and 70%
- Total Cell Count [3]: 156 and 166
- Population Apoptotic (%) [4]: 77% and 72%
- Population Fragmented Nuclei (%) [4]: 22% and 30%
- Population Healthy Nuclei (%) [4]: 62% and 51%
- Population Hoechst High Intensity Objects (%) [4]: 3% and 7%
- Population Membrane Permeable-Phenotype (%) [4]: 0% and 5%
- Population Mitochondria Different-Phenotype (%) [4]: 58% and 32%
- Population Mitotic Cells (%) [4]: 22% and 27%
- Population Normal (%) [4]: 96% and 92%
- Population Pyknosed Nuclei (%) [4]: 14% and 18%
- Population Tubulin-Different-Phenotype (%) [4]: 89% and 81%
- Total Cell Count [4]: 193 and 237
- Population Apoptotic (%) [5]: 50% and 54%
- Population Fragmented Nuclei (%) [5]: 27% and 38%
- Population Healthy Nuclei (%) [5]: 63% and 47%
- Population Hoechst High Intensity Objects (%) [5]: 4% and 6%
- Population Membrane Permeable-Phenotype (%) [5]: 2% and 9%
- Population Mitotic Cells (%) [5]: 50% and 45%
- Population Normal (%) [5]: 95% and 93%
- Population Pyknosed Nuclei (%) [5]: 9% and 14%
- Population Tubulin-Different-Phenotype (%) [5]: 46% and 58%
- Total Cell Count [5]: 177 and 166
- Population Apoptotic (%) [6]: 85% and 75%
- Population Fragmented Nuclei (%) [6]: 22% and 31%
- Population Healthy Nuclei (%) [6]: 65% and 59%
- Population Hoechst High Intensity Objects (%) [6]: 7% and 3%
- Population Membrane Permeable-Phenotype (%) [6]: 0% and 3%
- Population Mitochondria Different-Phenotype (%) [6]: 43% and 24%
- Population Mitotic Cells (%) [6]: 14% and 25%
- Population Normal (%) [6]: 92% and 96%
- Population Pyknosed Nuclei (%) [6]: 12% and 8%
- Population Tubulin-Different-Phenotype (%) [6]: 92% and 74%
- Total Cell Count [6]: 189 and 241
